Series [1] in a line: Inhibition of radioligand binding to Sigma receptor at 10 uM.
Series [2] deals with Melanocortin receptor 4 (Homo sapiens) (UniProt P32245). Description: Inhibition of radioligand binding to MC4R at 10 uM.
For the next series, the species on record is Rattus norvegicus. Kind of series: Displacement of [3H]idazoxan from rat cerebral cortex imidazole receptor 2 at 10 uM in presence of 1 uM yohimbine. The format is tissue-based.
The target in series [3] is T1, MAO-B (amine oxidase [flavin-containing] B) (Homo sapiens, UniProt P27338).
T1 sequence (P27338 whole entry): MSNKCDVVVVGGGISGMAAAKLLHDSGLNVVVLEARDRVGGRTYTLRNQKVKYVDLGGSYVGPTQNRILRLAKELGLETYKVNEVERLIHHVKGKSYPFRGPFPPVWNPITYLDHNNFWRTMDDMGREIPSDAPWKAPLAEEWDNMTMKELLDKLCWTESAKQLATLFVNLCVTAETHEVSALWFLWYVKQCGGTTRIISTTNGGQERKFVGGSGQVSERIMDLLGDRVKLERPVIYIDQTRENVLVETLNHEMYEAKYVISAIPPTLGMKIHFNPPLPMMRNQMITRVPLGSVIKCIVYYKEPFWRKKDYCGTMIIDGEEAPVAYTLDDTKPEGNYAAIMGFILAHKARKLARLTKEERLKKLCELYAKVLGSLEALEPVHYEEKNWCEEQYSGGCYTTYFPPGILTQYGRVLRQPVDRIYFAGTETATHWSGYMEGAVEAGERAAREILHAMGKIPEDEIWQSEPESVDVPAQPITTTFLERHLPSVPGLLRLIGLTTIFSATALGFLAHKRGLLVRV
Kind of series: Inhibition of MAOB at 10 uM. In short, it runs like this:
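Radioligand binding panel. Values are average percentages of inhibition of specific binding, measured against potent standard ligands for each target.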

The target in series [4] is T2, 5-hydroxytryptamine receptor 1A (Homo sapiens) (UniProt P08908).
T2 sequence (whole entry): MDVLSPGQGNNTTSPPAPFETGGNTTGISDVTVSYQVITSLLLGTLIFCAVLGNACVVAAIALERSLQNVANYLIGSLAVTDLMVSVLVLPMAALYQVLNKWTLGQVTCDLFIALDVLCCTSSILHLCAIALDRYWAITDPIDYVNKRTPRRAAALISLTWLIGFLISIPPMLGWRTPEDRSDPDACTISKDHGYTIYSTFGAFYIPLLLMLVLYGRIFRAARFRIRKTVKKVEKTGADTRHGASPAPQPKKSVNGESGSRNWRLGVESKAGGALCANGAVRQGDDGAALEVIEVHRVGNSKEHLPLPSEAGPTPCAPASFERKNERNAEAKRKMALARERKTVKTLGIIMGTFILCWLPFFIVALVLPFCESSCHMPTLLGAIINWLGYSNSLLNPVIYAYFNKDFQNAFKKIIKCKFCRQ
Description: Inhibition of radioligand binding to 5HT1A at 10 uM. In a few lines:
(§1)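 Part of an in vitro radioligand binding panel. Each target was tested against a potent standard radioligand for that site. The read-out was percent inhibition of specific binding, reported as an average value.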

Series [5] deals with T3, Muscarinic acetylcholine receptor M4 (Homo sapiens) (UniProt P08173).
T3 sequence (whole entry): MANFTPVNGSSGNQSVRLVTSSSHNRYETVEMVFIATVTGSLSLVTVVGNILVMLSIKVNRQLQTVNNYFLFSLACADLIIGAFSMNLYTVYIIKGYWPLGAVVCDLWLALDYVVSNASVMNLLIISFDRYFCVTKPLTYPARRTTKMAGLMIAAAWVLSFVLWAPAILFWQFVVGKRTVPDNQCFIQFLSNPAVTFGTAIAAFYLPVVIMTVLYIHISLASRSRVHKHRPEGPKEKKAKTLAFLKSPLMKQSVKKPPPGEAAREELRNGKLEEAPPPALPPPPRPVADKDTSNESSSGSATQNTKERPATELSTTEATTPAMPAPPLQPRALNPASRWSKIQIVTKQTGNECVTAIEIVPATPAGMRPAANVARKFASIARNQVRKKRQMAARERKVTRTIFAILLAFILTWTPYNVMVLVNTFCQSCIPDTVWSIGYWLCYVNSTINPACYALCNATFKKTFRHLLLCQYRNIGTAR
Description: Inhibition of radioligand binding to muscarinic M4 receptor at 10 uM. In short, it runs like this: as §1

The next series addresses Nischarin (Homo sapiens, UniProt Q9Y2I1). Description: Inhibition of radioligand binding to imidazole receptor 1.

Inhibition and Ki data for 3 compounds are collected here from ChEMBL document CHEMBL2176910, “Identification of small molecule inhibitors of amyloid β-induced neuronal apoptosis acting through the imidazoline I(2) receptor” (J Med Chem, 2012).

pKi: −log10 of the molar value.

Melanocortin receptor 4 (Homo sapiens), sequence (P32245 whole entry): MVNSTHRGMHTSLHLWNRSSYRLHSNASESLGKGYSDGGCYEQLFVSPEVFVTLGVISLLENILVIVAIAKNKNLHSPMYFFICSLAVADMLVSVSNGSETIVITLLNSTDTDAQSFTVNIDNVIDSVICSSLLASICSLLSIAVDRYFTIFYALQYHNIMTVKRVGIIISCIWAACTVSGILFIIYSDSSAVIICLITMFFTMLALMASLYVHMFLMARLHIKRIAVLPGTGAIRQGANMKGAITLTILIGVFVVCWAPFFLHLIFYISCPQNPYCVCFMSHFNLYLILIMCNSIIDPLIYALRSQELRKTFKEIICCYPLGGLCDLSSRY
Nischarin, sequence (Q9Y2I1 whole entry): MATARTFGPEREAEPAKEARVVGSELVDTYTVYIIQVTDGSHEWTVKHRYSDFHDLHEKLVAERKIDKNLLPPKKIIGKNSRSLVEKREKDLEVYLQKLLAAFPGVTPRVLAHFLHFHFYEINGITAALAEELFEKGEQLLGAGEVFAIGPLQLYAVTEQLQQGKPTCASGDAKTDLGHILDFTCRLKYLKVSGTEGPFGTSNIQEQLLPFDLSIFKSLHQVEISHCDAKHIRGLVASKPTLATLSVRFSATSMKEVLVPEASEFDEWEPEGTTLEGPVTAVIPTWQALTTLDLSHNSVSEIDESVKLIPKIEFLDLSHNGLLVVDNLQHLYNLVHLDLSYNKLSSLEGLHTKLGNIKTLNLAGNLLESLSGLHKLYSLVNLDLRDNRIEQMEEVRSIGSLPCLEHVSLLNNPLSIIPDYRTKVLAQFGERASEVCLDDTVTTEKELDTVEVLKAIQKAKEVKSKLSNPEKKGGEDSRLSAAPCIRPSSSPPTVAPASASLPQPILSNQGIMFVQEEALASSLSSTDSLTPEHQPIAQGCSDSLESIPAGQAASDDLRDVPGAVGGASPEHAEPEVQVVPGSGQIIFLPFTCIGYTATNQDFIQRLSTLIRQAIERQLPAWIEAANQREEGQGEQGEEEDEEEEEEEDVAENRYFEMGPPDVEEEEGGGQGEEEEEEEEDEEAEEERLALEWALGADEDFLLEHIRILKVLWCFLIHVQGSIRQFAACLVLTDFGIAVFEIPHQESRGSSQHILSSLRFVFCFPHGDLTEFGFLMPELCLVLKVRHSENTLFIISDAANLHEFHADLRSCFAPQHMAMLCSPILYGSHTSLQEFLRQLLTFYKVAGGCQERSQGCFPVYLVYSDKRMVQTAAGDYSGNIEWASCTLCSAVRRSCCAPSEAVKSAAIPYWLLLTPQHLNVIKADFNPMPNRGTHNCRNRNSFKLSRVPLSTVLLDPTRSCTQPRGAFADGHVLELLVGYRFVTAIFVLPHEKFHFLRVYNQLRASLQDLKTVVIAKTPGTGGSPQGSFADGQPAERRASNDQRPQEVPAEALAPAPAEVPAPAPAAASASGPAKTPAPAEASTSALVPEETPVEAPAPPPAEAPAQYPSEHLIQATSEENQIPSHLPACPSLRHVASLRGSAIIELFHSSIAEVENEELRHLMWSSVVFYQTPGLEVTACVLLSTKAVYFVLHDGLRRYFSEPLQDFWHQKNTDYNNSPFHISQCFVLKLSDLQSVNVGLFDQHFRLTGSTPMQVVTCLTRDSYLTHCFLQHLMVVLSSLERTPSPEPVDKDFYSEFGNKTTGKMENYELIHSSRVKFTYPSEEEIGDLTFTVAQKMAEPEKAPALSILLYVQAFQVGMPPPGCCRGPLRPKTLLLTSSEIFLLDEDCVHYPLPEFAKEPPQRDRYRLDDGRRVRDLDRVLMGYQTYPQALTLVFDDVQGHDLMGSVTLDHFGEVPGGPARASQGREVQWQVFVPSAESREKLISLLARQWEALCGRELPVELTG

A word on the inhibition: it is the share of the control response that was lost under treatment. For the compound `CN1CCNC(c2ccccc2)C1` (centres undefined), the inhibition in series [1] was under 20%; in series [2] it was under 20%; in the series filed under Rattus norvegicus, 41%; in series [4], under 20%; in series [5], under 20%. For the same compound, the inhibition at 10 µM in series [3] was under 20%.
Consider `NCC12CCC3CC(CC3C1)C2` (centres undefined), for which the inhibition was 39% in series [1]; under 20% in series [2]; 34% in the series filed under Rattus norvegicus; under 20% in series [4]; under 20% in series [5]. The same compound registered an inhibition at 10 µM in series [3] of under 20%.
Broadly, the pKi is −log10 of the Ki, conventionally taken in molar units. High values mean a low Ki, low ones a high Ki. Consider `CN(C)C(CN)c1ccccc1Cl` (centres undefined), for which the inhibition in series [1] was under 20%; in series [2], under 20%; in the series filed under Rattus norvegicus it was 43%; in series [4] it was under 20%; in series [5] it was under 20%. In series [3], this compound came in with an inhibition at 10 µM of under 20%. At Nischarin, this compound had a pKi of 5.28.
